Experimental data: ChEMBL document CHEMBL1154616, “Synthesis and antitumor activity studies of some new fused 1,2,4-triazole derivatives carrying 2,4-dichloro-5-fluorophenyl moiety” (Eur J Med Chem, 2009)

How the values were obtained:
Assay type in all cases: functional
[1] = system: MOLT-4; assay: Anticancer activity against human MOLT4 cells after 48 hrs by sulforhodamine B assay; conditions: MOLT-4, 48 h
Outline: (§1)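 Full 60-cell-line panel, compounds tested over a five-log dose range. Cells are preincubated on microtiter plates, the agent is added, and cultures run 48 h. The end point is sulphorhodamine B protein staining. GI50 is taken as the concentration giving 50% growth inhibition relative to untreated control cells.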

[2] = system: SR; assay: Anticancer activity against human SR cells after 48 hrs by sulforhodamine B assay
Outline: (§2)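 Cells from the 60-line full panel are preincubated on microtiter plates, then treated across a five-log dose range for 48 h. Growth is read with the protein-binding dye sulforhodamine B. GI50 is the concentration giving 50% growth inhibition relative to untreated control cells.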

[3] = system: CAKI-1; assay: Anticancer activity against human Caki1 cells after 48 hrs by sulforhodamine B assay; conditions: CAKI-1, 48 h; outline: as §1
[4] = system: NCI/ADR-RES; assay: Anticancer activity against human NCI/ADR-RES cells after 48 hrs by sulforhodamine B assay; outline: as §1
[5] = Anticancer activity against human Hs 578T cells after 48 hrs by sulforhodamine B assay; outline: as §1
[6] = system: Malme-3M; assay: Anticancer activity against human MALME-3M cells after 48 hrs by sulforhodamine B assay; outline: as §1
[7] = system: MCF7; assay: Anticancer activity against human MCF7 cells assessed as cell growth at 100 uM after 48 hrs by sulforhodamine B assay relative to control; conditions: MCF7, 48 h, read-out: Activity
Outline: (§3)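 Three-cell-line prescreen (NCI-H460 lung, MCF7 breast, SF 268 CNS), each preincubated on microtiter plates. The agent is added at a single concentration and cultures are incubated 48 h. Growth is read by sulphorhodamine B protein staining and reported as percent growth of treated versus untreated control cells; negative values indicate cell kill.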

[8] = system: OVCAR-8; assay: Anticancer activity against human OVCAR8 cells after 48 hrs by sulforhodamine B assay; conditions: OVCAR-8, 48 h; outline: as §1
[9] = system: UACC-62; assay: Anticancer activity against human UACC62 cells after 48 hrs by sulforhodamine B assay; conditions: UACC-62, 48 h; outline: as §2
[10] = system: 786-0; assay: Anticancer activity against human 786-0 cells after 48 hrs by sulforhodamine B assay; conditions: 786-0, 48 h; outline: as §1
[11] = system: MCF7; assay: Anticancer activity against human MCF7 cells after 48 hrs by sulforhodamine B assay; conditions: MCF7, 48 h; outline: as §1
[12] = system: EKVX; assay: Anticancer activity against human EKVX cells after 48 hrs by sulforhodamine B assay; outline: as §1
[13] = system: PC-3; assay: Anticancer activity against human PC3 cells after 48 hrs by sulforhodamine B assay; conditions: PC-3, 48 h; outline: as §1
[14] = system: SK-MEL-28; assay: Anticancer activity against human SK-MEL-28 cells after 48 hrs by sulforhodamine B assay; conditions: SK-MEL-28, 48 h; outline: as §1
[15] = system: MDA-MB-435; assay: Anticancer activity against human MDA-MB-435 cells after 48 hrs by sulforhodamine B assay; conditions: MDA-MB-435, 48 h; outline: as §1
[16] = system: M14; assay: Anticancer activity against human M14 cells after 48 hrs by sulforhodamine B assay; conditions: M14, 48 h; outline: as §1
[17] = system: SW-620; assay: Anticancer activity against human SW620 cells after 48 hrs by sulforhodamine B assay; conditions: SW-620, 48 h; outline: as §2
[18] = system: SF-268; assay: Anticancer activity against human SF268 cells after 48 hrs by sulforhodamine B assay; conditions: SF-268, 48 h; outline: as §1
[19] = system: NCI-H226; assay: Anticancer activity against human NCI-H226 cells after 48 hrs by sulforhodamine B assay; conditions: NCI-H226, 48 h; outline: as §1
[20] = Anticancer activity against human […] cells after 48 hrs by sulforhodamine B assay; outline: as §1
[21] = system: SNB-75; assay: Anticancer activity against human SNB75 cells after 48 hrs by sulforhodamine B assay; conditions: SNB-75, 48 h; outline: as §2
[22] = system: ACHN; assay: Anticancer activity against human ACHN cells after 48 hrs by sulforhodamine B assay; outline: as §1
[23] = system: OVCAR-4; assay: Anticancer activity against human OVCAR4 cells after 48 hrs by sulforhodamine B assay; conditions: OVCAR-4, 48 h; outline: as §1
[24] = system: NCI-H322M; assay: Anticancer activity against human NCI-H322M cells after 48 hrs by sulforhodamine B assay; outline: as §1
[25] = system: HCT-116; assay: Anticancer activity against human HCT116 cells after 48 hrs by sulforhodamine B assay; conditions: HCT-116, 48 h; outline: as §1
[26] = system: NCI-H522; assay: Anticancer activity against human NCI-H522 cells after 48 hrs by sulforhodamine B assay; conditions: NCI-H522, 48 h; outline: as §1
[27] = system: OVCAR-5; assay: Anticancer activity against human OVCAR5 cells after 48 hrs by sulforhodamine B assay; conditions: OVCAR-5, 48 h; outline: as §1
[28] = system: HT-29; assay: Anticancer activity against human HT-29 cells after 48 hrs by sulforhodamine B assay; conditions: HT-29, 48 h; outline: as §1
[29] = system: UO-31; assay: Anticancer activity against human UO31 cells after 48 hrs by sulforhodamine B assay; conditions: UO-31, 48 h; outline: as §2
[30] = system: T47D; assay: Anticancer activity against human T47D cells after 48 hrs by sulforhodamine B assay; outline: as §2
[31] = system: IGROV-1; assay: Anticancer activity against human IGROV1 cells after 48 hrs by sulforhodamine B assay; conditions: IGROV-1, 48 h; outline: as §1
[32] = system: KM12; assay: Anticancer activity against human KM12 cells after 48 hrs by sulforhodamine B assay; conditions: KM12, 48 h; outline: as §1
[33] = system: A549; assay: Anticancer activity against human A549 cells after 48 hrs by sulforhodamine B assay; conditions: A549, 48 h; outline: as §1
[34] = system: HL-60(TB); assay: Anticancer activity against human HL-60(TB) cells after 48 hrs by sulforhodamine B assay; conditions: HL-60, 48 h
Outline: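 Run within the full 60-cell-line panel across a five-log dose range. GI50 was taken as the concentration causing 50% growth inhibition relative to untreated control cells.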

[35] = system: LOX IMVI; assay: Anticancer activity against human LOXIMVI cells after 48 hrs by sulforhodamine B assay; outline: as §1
[36] = system: K562; assay: Anticancer activity against human K562 cells after 48 hrs by sulforhodamine B assay; conditions: K562, 48 h; outline: as §1
[37] = system: RXF 393; assay: Anticancer activity against human RXF393 cells after 48 hrs by sulforhodamine B assay; conditions: RXF 393, 48 h; outline: as §1
[38] = system: SN12C; assay: Anticancer activity against human SN12C cells after 48 hrs by sulforhodamine B assay; outline: as §1
[39] = system: SK-OV-3; assay: Anticancer activity against human SKOV3 cells after 48 hrs by sulforhodamine B assay; conditions: SK-OV-3, 48 h; outline: as §1
[40] = system: SF-268; assay: Anticancer activity against human SF268 cells assessed as cell growth at 100 uM after 48 hrs by sulforhodamine B assay relative to control; conditions: SF-268, 48 h, read-out: Activity; outline: as §3
[41] = system: SF-539; assay: Anticancer activity against human SF539 cells after 48 hrs by sulforhodamine B assay; conditions: SF-539, 48 h; outline: as §1
[42] = system: HCC 2998; assay: Anticancer activity against human HCC2998 cells after 48 hrs by sulforhodamine B assay; conditions: HCC 2998, 48 h; outline: as §1
[43] = system: UACC-257; assay: Anticancer activity against human UACC257 cells after 48 hrs by sulforhodamine B assay; conditions: UACC-257, 48 h; outline: as §2
[44] = system: SF-295; assay: Anticancer activity against human SF295 cells after 48 hrs by sulforhodamine B assay; conditions: SF-295, 48 h; outline: as §1
[45] = system: DU-145; assay: Anticancer activity against human DU145 cells after 48 hrs by sulforhodamine B assay; conditions: DU-145, 48 h; outline: as §1
[46] = system: NCI-H23; assay: Anticancer activity against human NCI-H23 cells after 48 hrs by sulforhodamine B assay; conditions: NCI-H23, 48 h; outline: as §1
[47] = system: HOP-62; assay: Anticancer activity against human HOP62 cells after 48 hrs by sulforhodamine B assay; conditions: HOP-62, 48 h; outline: as §1
[48] = system: NCI-H460; assay: Anticancer activity against human NCI-H460 cells assessed as cell growth at 100 uM after 48 hrs by sulforhodamine B assay relative to control; conditions: NCI-H460, 48 h, read-out: Activity; outline: as §3
[49] = system: NCI-H460; assay: Anticancer activity against human NCI-H460 cells after 48 hrs by sulforhodamine B assay; conditions: NCI-H460, 48 h; outline: as §1
[50] = system: HOP-92; assay: Anticancer activity against human HOP92 cells after 48 hrs by sulforhodamine B assay; conditions: HOP-92, 48 h; outline: as §1
[51] = system: CCRF-CEM; assay: Anticancer activity against human CCRF-CEM cells after 48 hrs by sulforhodamine B assay; outline: as §1
[52] = system: COLO 205; assay: Anticancer activity against human COLO205 cells after 48 hrs by sulforhodamine B assay; conditions: COLO 205, 48 h; outline: as §1
[53] = system: SNB-19; assay: Anticancer activity against human SNB19 cells after 48 hrs by sulforhodamine B assay; conditions: SNB-19, 48 h; outline: as §1
[54] = system: MDA-MB-231; assay: Anticancer activity against human MDA-MB-231 cells after 48 hrs by sulforhodamine B assay; conditions: MDA-MB-231, 48 h; outline: as §1
[55] = system: TK-10; assay: Anticancer activity against human TK10 cells after 48 hrs by sulforhodamine B assay; conditions: TK-10, 48 h; outline: as §2
[56] = system: OVCAR-3; assay: Anticancer activity against human OVCAR-3 cells after 48 hrs by sulforhodamine B assay; conditions: OVCAR-3, 48 h; outline: as §1
[57] = system: U-251; assay: Anticancer activity against human U251 cells after 48 hrs by sulforhodamine B assay; conditions: U-251, 48 h; outline: as §2
[58] = system: HCT-15; assay: Anticancer activity against human HCT15 cells after 48 hrs by sulforhodamine B assay; conditions: HCT-15, 48 h; outline: as §1

Fc1cc(-c2nnc3n2N=C(c2ccc(Cl)cc2Cl)CS3)c(Cl)cc1Cl
GI50 [1]: 75.1 µM | GI50 [2]: > 100 µM | GI50 [3]: 35.9 µM | GI50 [4]: 30.8 µM | GI50 [5]: 33.6 µM | GI50 [6]: 26.6 µM | growth at 100 µM [7]: 69% | GI50 [8]: 57.3 µM | GI50 [9]: 24.9 µM | GI50 [10]: 47.1 µM | GI50 [11]: 31.3 µM | GI50 [12]: 58.5 µM | GI50 [13]: 39.2 µM | GI50 [14]: 40.2 µM | GI50 [15]: 24.4 µM | GI50 [16]: 37.5 µM | GI50 [17]: 36.8 µM | GI50 [18]: 36.6 µM | GI50 [19]: 36.5 µM | GI50 [20]: 25.3 µM | GI50 [21]: > 100 µM | GI50 [22]: 66.6 µM | GI50 [23]: > 100 µM | GI50 [24]: 76.4 µM | GI50 [25]: 25.4 µM | GI50 [26]: 50.8 µM | GI50 [27]: > 100 µM | GI50 [28]: 40.5 µM | GI50 [29]: 60.2 µM | GI50 [30]: 17.7 µM | GI50 [31]: 50.4 µM | GI50 [32]: 41.9 µM | GI50 [33]: 58 µM | GI50 [34]: > 100 µM | GI50 [35]: 34.3 µM | GI50 [36]: 47.5 µM | GI50 [37]: 51 µM | GI50 [38]: 56.4 µM | GI50 [39]: 48 µM | growth at 100 µM [40]: 76% | GI50 [41]: 39.2 µM | GI50 [42]: 35 µM | GI50 [43]: 86 µM | GI50 [44]: 36.4 µM | GI50 [45]: 49.5 µM | GI50 [46]: 82.5 µM | GI50 [47]: 44.2 µM | growth at 100 µM [48]: 32% | GI50 [49]: 37.3 µM | GI50 [50]: 54.2 µM | GI50 [51]: 27.6 µM | GI50 [52]: 32.9 µM | GI50 [53]: 25.4 µM | GI50 [54]: 33.7 µM | GI50 [55]: 77.3 µM | GI50 [56]: 22.8 µM | GI50 [57]: 56.2 µM | GI50 [58]: 38.3 µM
